Measured values reported in ChEMBL document CHEMBL4033622, “Synthesis and the interaction of 2-(1H-pyrazol-4-yl)-1H-imidazo[4,5-f][1,10]phenanthrolines with telomeric DNA as lung cancer inhibitors” (Eur J Med Chem, 2017).
The source made the active and inactive calls. The calls are words filed in the database; no cut-off is given here.

Assays:
[1] = test system: A549; experiment: Cytotoxicity against human A549 cells assessed as cell growth inhibition at 10 uM after 36 hrs by CCK8 assay; type: functional, cell-based
[2] = test system: MRC5; experiment: Cytotoxicity against human MRC5 cells after 36 hrs by CCK8 assay; type: cell-based; details: MRC5, 36 h
[3] = test system: A549; experiment: Cytotoxicity against human A549 cells after 36 hrs by CCK8 assay; type: functional, cell-based; details: A549, 36 h
[4] = Selectivity index, ratio of IC50 for human MRC5 cells to IC50 for human A549 cells; type: functional
[5] = organism: Homo sapiens; experiment: Binding affinity to human telomeric 26 mutated DNA up to 40 uM after 24 hrs by SYGR gold staining based electrophoretic mobility shift assay
[6] = organism: Homo sapiens; experiment: Binding affinity to human telomeric 26 double stranded DNA up to 40 uM after 24 hrs by SYBR gold staining based electrophoretic mobility shift assay
[7] = organism: Homo sapiens; experiment: Binding affinity to human telomeric 26 G-quadruplex DNA assessed as change in melting temperature at drug/DNA ratio of 1:10 by UV spectrophotometry (reference value: 39.34 degC)
[8] = test system: A549; experiment: Anti-migratory activity against human A549 cells assessed as […] at 0.05 uM after 48 hrs by wound healing assay relative to control; type: functional; details: A549, 48 h
Summary of the method: (§1)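 A549 monolayer seeded at 1 × 10⁵ cells/mL and grown 24 h, then scratched with a pipette tip. Compounds were added and cells kept 48 h in serum-free medium, then photographed. Migration distance was measured against lines fitted to the wound edges, with three points per plate. Inhibition (%) = (1 − D_drug/D_control) × 100. Mean ± SD of three independent experiments in triplicate.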

[9] = test system: A549; experiment: Anti-migratory activity against human A549 cells assessed as […] at 0.1 uM after 48 hrs by wound healing assay relative to control; type: functional; details: A549, 48 h; summary of the method: as §1
[10] = test system: A549; experiment: Anti-migratory activity against human A549 cells assessed as […] at 0.2 uM after 48 hrs by wound healing assay relative to control; type: functional; details: A549, 48 h; summary of the method: as §1
[11] = organism: Homo sapiens; experiment: Binding affinity to human telomeric 26 G-quadruplex DNA up to 20 uM after 24 hrs by SYBR gold staining based electrophoretic mobility shift assay
[12] = organism: Homo sapiens; experiment: Binding affinity to human telomeric 26 G-quadruplex DNA after 24 hrs by SYBR gold staining based electrophoretic mobility shift assay
[13] = test system: A549; experiment: Cytotoxicity against human A549/ATCC cells after 48 hrs by sulforhodamine B assay; type: functional, cell-based; details: A549, 48 h

Q: Which “growth inhibition (GI)” value [1] does the source give for Brc1ccc(-c2nc3c4cccnc4c4ncccc4c3[nH]2)cc1 here?
A: Active

Q: And the IC50 [2]?
A: 6.88 µM

Q: What about the IC50 [3] of the same compound?
A: 1.69 µM

Q: And the “Ratio IC50” value [4]?
A: 4.07

Q: And the Activity [5]?
A: inactive

Q: What about the Activity [6] of the same compound?
A: inactive

Q: What about the ΔTm [7] of the same compound?
A: 11 °C

Q: And the inhibition of growth at 0.05 µM [8]?
A: 16.1%

Q: And the inhibition of growth at 0.1 µM [9]?
A: 23.7%

Q: What about the inhibition of growth at 0.2 µM [10] of the same compound?
A: 56.1%

Q: And the Activity [11]?
A: inactive

Q: For Fc1ccc(-c2nn(Cc3ccccc3)cc2-c2nc3c4cccnc4c4ncccc4c3[nH]2)cc1, which “growth inhibition (GI)” value [1] is on record?
A: Active

Q: And the IC50 [2]?
A: 3.8 µM

Q: And the IC50 [3]?
A: 1.78 µM

Q: And the “Ratio IC50” value [4]?
A: 2.13

Q: What about the ΔTm [7] of the same compound?
A: 12.4 °C

Q: And the inhibition of growth at 0.05 µM [8]?
A: 34.5%

Q: What about the inhibition of growth at 0.1 µM [9] of the same compound?
A: 86.6%

Q: And the inhibition of growth at 0.2 µM [10]?
A: 93.3%

Q: What about the Activity [11] of the same compound?
A: inactive

Q: With Cn1cc(-c2nc3c4cccnc4c4ncccc4c3[nH]2)c(-c2ccc(Br)cc2)n1 as the compound, how does the “growth inhibition (GI)” value [1] read?
A: Active

Q: Which “growth inhibition (GI)” value [1] does the source give for Cc1ccc(-c2nn(C)cc2-c2nc3c4cccnc4c4ncccc4c3[nH]2)cc1 here?
A: Active

Q: With O=[N+]([O-])c1ccc(-n2cc(-c3nc4c5cccnc5c5ncccc5c4[nH]3)c(-c3ccc(F)cc3)n2)c([N+](=O)[O-])c1 as the compound, how does the “growth inhibition (GI)” value [1] read?
A: Active

Q: Which results are given for Cc1ccc(-c2nn(Cc3ccccc3)cc2-c2nc3c4cccnc4c4ncccc4c3[nH]2)cc1?
A: growth inhibition (GI) [1]: Active; IC50 [2]: 4.76 µM; IC50 [3]: 2.75 µM; Ratio IC50 [4]: 1.73; ΔTm [7]: 16.3 °C; inhibition of growth at 0.05 µM [8]: 16.3%; inhibition of growth at 0.1 µM [9]: 54.6%; inhibition of growth at 0.2 µM [10]: 85.8%; Activity [11]: inactive

Q: Which “growth inhibition (GI)” value [1] does the source give for Brc1ccc(-c2nn(Cc3ccccc3)cc2-c2nc3c4cccnc4c4ncccc4c3[nH]2)cc1 here?
A: Active

Q: And the IC50 [2]?
A: 3.83 µM

Q: And the IC50 [3]?
A: 1.48 µM

Q: And the “Ratio IC50” value [4]?
A: 2.58

Q: And the Activity [12]?
A: Dose-dependent effect

Q: And the Activity [5]?
A: inactive

Q: What about the Activity [6] of the same compound?
A: inactive

Q: And the ΔTm [7]?
A: 20.5 °C

Q: What about the inhibition of growth at 0.05 µM [8] of the same compound?
A: 48.3%

Q: What about the inhibition of growth at 0.1 µM [9] of the same compound?
A: 78.8%

Q: What about the inhibition of growth at 0.2 µM [10] of the same compound?
A: 98.4%

Q: What about the Activity [11] of the same compound?
A: Active

Q: Which “growth inhibition (GI)” value [1] does the source give for Nc1ccc(-n2cc(-c3nc4c5cccnc5c5ncccc5c4[nH]3)c(-c3ccc(Br)cc3)n2)nn1 here?
A: Active

Q: Which “growth inhibition (GI)” value [1] does the source give for Clc1ccc(-c2n[nH]cc2-c2nc3c4cccnc4c4ncccc4c3[nH]2)cc1 here?
A: Active

Q: For Fc1ccc(-c2n[nH]cc2-c2nc3c4cccnc4c4ncccc4c3[nH]2)cc1, which “growth inhibition (GI)” value [1] is on record?
A: Active

Q: With Cc1ccc(-c2nn(-c3ccc([N+](=O)[O-])cc3[N+](=O)[O-])cc2-c2nc3c4cccnc4c4ncccc4c3[nH]2)cc1 as the compound, how does the “growth inhibition (GI)” value [1] read?
A: Active

Q: For Oc1cn(-c2ccc(Cl)cc2)nc1-c1n[nH]c(=S)n1-c1ccc(F)cc1, which GI50 [13] is on record?
A: 13.2 µM

Q: With Cn1cc(-c2nc3c4cccnc4c4ncccc4c3[nH]2)c(-c2ccc(F)cc2)n1 as the compound, how does the “growth inhibition (GI)” value [1] read?
A: Active

Q: Which “growth inhibition (GI)” value [1] does the source give for O=[N+]([O-])c1ccc(-n2cc(-c3nc4c5cccnc5c5ncccc5c4[nH]3)c(-c3ccc(Br)cc3)n2)c([N+](=O)[O-])c1 here?
A: Active

Q: For Cc1ccc(-c2nn(CCCN(C)C)cc2-c2nc3c4cccnc4c4ncccc4c3[nH]2)cc1, which “growth inhibition (GI)” value [1] is on record?
A: Active

Q: Which “growth inhibition (GI)” value [1] does the source give for CN(C)CCCn1cc(-c2nc3c4cccnc4c4ncccc4c3[nH]2)c(-c2ccc(Br)cc2)n1 here?
A: Active

Q: For Cn1cc(-c2nc3c4cccnc4c4ncccc4c3[nH]2)c(-c2ccc(Cl)cc2)n1, which “growth inhibition (GI)” value [1] is on record?
A: Active

Q: For CN(C)CCCn1cc(-c2nc3c4cccnc4c4ncccc4c3[nH]2)c(-c2ccc(F)cc2)n1, which “growth inhibition (GI)” value [1] is on record?
A: Active

Q: For CN(C)CCCn1cc(-c2nc3c4cccnc4c4ncccc4c3[nH]2)c(-c2ccc(Cl)cc2)n1, which “growth inhibition (GI)” value [1] is on record?
A: Active

Q: With O=[N+]([O-])c1ccc(-n2cc(-c3nc4c5cccnc5c5ncccc5c4[nH]3)c(-c3ccc(Cl)cc3)n2)c([N+](=O)[O-])c1 as the compound, how does the “growth inhibition (GI)” value [1] read?
A: Active

Q: What does the source list for Clc1ccc(-c2nn(Cc3ccccc3)cc2-c2nc3c4cccnc4c4ncccc4c3[nH]2)cc1?
A: growth inhibition (GI) [1]: Active; IC50 [2]: 4.17 µM; IC50 [3]: 2.08 µM; Ratio IC50 [4]: 2; ΔTm [7]: 13.5 °C; inhibition of growth at 0.05 µM [8]: 24.7%; inhibition of growth at 0.1 µM [9]: 54.2%; inhibition of growth at 0.2 µM [10]: 94.4%; Activity [11]: inactive

Q: For Brc1ccc(-c2n[nH]cc2-c2nc3c4cccnc4c4ncccc4c3[nH]2)cc1, which “growth inhibition (GI)” value [1] is on record?
A: Active

Q: With Cc1ccc(-c2n[nH]cc2-c2nc3c4cccnc4c4ncccc4c3[nH]2)cc1 as the compound, how does the “growth inhibition (GI)” value [1] read?
A: Active
